In ChEMBL document CHEMBL2086264:
Converted amounts (≈) assume the structure as drawn. The source made the active and inactive calls. The rule behind the calls is not given here.

Assays:
Staphylococcus aureus [1] = assay: Antibacterial activity against Staphylococcus aureus ATCC 29213 after overnight incubation by microbroth dilution assay; type: functional
Outline: (§1)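 CLSI M7A7 microbroth dilution in Mueller-Hinton broth; S. pneumoniae broth given 5% lysed horse blood. DMSO stocks of 10 mg/mL; twofold dilutions to final 200–0.0125 µg/mL. Mid-log inoculum (OD600 0.5) diluted to final OD600 0.0005 (~10^5 CFU/mL). Overnight at 37°C; MIC is the lowest concentration inhibiting 90% of visible growth.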

Enterococcus faecalis = assay: Antibacterial activity against Enterococcus faecalis ATCC 33186 after overnight incubation by microbroth dilution assay; type: functional
Outline: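 CLSI microbroth dilution in Mueller-Hinton broth; compounds dissolved in DMSO, twofold serial dilutions giving final 200–0.0125 µg/mL. Inoculum from single colony grown at 37°C to mid-log (OD600 0.5), diluted to final OD600 0.0005 (~10^5 CFU/mL). Incubated overnight at 37°C; MIC = lowest concentration inhibiting 90% of visible growth.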

Bacillus subtilis = assay: Antibacterial activity against Bacillus subtilis ATCC 23857 after overnight incubation by microbroth dilution assay; type: functional; outline: as §1
Bacillus anthracis [2] = assay: Antibacterial activity against Bacillus anthracis after overnight incubation by microbroth dilution assay; type: functional
Staphylococcus aureus [3] = assay: Inhibition of DNA synthesis in Staphylococcus aureus RN4220 harboring gpsA mutant assessed as inhibition of [3H]thymidine incorporation into DNA at 50 uM incubated for 15 mins before [3H]thymidine addition measured after 30 mins by scintillation counting; type: functional, organism-based
Outline: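 RN4220 at OD600 0.5 in 10 mL aliquots, 15 min with compound. Then 30 min with 10 µCi label: 3H amino acid mix (protein), [3H]thymidine (DNA) or [3H]uracil (stable RNA). Cells collected on 0.45 µm filters, counted, OD600-normalized and expressed relative to untreated cells. Duplicates, mean with standard error.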

[4] = tested on: Staphylococcus aureus subsp. aureus RN4220; assay: Inhibition of PlsY-mediated lipid synthesis in Staphylococcus aureus RN4220 harboring gpsA mutant assessed as inhibition of [14C]acetate incorporation into fatty acid incubated for 15 mins prior to [14C]acetate addition measured after 30 mins by scintillation counting
Outline: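 Mid-log S. aureus RN4220 (OD600 0.5) split into 10 mL aliquots. Compound or DMSO added for 15 min, then 10 µCi [14C]acetate for 30 min. Cells PBS-washed, lipids extracted by Bligh–Dyer, scintillation counted and normalized to OD600. Duplicates, mean with standard error.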

[5] = tested on: Staphylococcus aureus subsp. aureus RN4220; assay: Inhibition of PlsY in Staphylococcus aureus RN4220 harboring gpsA mutant assessed as Fab4-mediated fatty acid chain elongation measured as 15C fatty acid level at 25 uM after 2.5 hrs by mass spectrophotometry; set-up: scale not given: the % may be the effect or the level left
Outline: (§2)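 RN4220 grown in Luria-Bertani broth at 37°C with 225 rpm shaking to OD600 0.5. 50 mL cultures treated for 2.5 h alongside a DMSO control. Lipids extracted by Bligh–Dyer and fatty acids analyzed by gas chromatography. Weight percent, mean of duplicates; not detected means <1%.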

[6] = tested on: Staphylococcus aureus subsp. aureus RN4220; assay: Inhibition of PlsY in Staphylococcus aureus RN4220 harboring gpsA mutant assessed as Fab4-mediated fatty acid chain elongation measured as 16C fatty acid level at 25 uM after 2.5 hrs by mass spectrophotometry; set-up: scale not given: the % may be the effect or the level left; outline: as §2
[7] = tested on: Staphylococcus aureus subsp. aureus RN4220; assay: Inhibition of PlsY in Staphylococcus aureus RN4220 harboring gpsA mutant assessed as Fab4-mediated fatty acid chain elongation measured as 18C fatty acid level at 25 uM after 2.5 hrs by mass spectrophotometry; set-up: scale not given: the % may be the effect or the level left; outline: as §2
[8] = tested on: Staphylococcus aureus subsp. aureus RN4220; assay: Inhibition of PlsY in Staphylococcus aureus RN4220 harboring gpsA mutant assessed as Fab4-mediated fatty acid chain elongation measured as 19C fatty acid level at 25 uM after 2.5 hrs by mass spectrophotometry; set-up: scale not given: the % may be the effect or the level left; outline: as §2
[9] = tested on: Staphylococcus aureus subsp. aureus RN4220; assay: Inhibition of PlsY in Staphylococcus aureus RN4220 harboring gpsA mutant assessed as Fab4-mediated fatty acid chain elongation measured as 20C fatty acid level at 25 uM after 2.5 hrs by mass spectrophotometry; set-up: scale not given: the % may be the effect or the level left; outline: as §2
[10] = tested on: Staphylococcus aureus subsp. aureus RN4220; assay: Inhibition of PlsY in Staphylococcus aureus RN4220 harboring gpsA mutant assessed as Fab4-mediated fatty acid chain elongation measured as 21C fatty acid level at 25 uM after 2.5 hrs by mass spectrophotometry; set-up: scale not given: the % may be the effect or the level left; outline: as §2
[11] = tested on: Staphylococcus aureus subsp. aureus RN4220; assay: Inhibition of PlsY in Staphylococcus aureus RN4220 harboring gpsA mutant assessed as Fab4-mediated fatty acid chain elongation measured as 15C fatty acid level at 50 uM after 2.5 hrs by mass spectrophotometry; set-up: scale not given: the % may be the effect or the level left; outline: as §2
[12] = tested on: Staphylococcus aureus subsp. aureus RN4220; assay: Inhibition of PlsY in Staphylococcus aureus RN4220 harboring gpsA mutant assessed as Fab4-mediated fatty acid chain elongation measured as 16C fatty acid level at 50 uM after 2.5 hrs by mass spectrophotometry; set-up: scale not given: the % may be the effect or the level left; outline: as §2
[13] = tested on: Staphylococcus aureus subsp. aureus RN4220; assay: Inhibition of PlsY in Staphylococcus aureus RN4220 harboring gpsA mutant assessed as Fab4-mediated fatty acid chain elongation measured as 18C fatty acid level at 50 uM after 2.5 hrs by mass spectrophotometry; set-up: scale not given: the % may be the effect or the level left; outline: as §2
[14] = tested on: Staphylococcus aureus subsp. aureus RN4220; assay: Inhibition of PlsY in Staphylococcus aureus RN4220 harboring gpsA mutant assessed as Fab4-mediated fatty acid chain elongation measured as 21C fatty acid level at 50 uM after 2.5 hrs by mass spectrophotometry; set-up: scale not given: the % may be the effect or the level left; outline: as §2
[15] = tested on: Staphylococcus aureus subsp. aureus RN4220; assay: Inhibition of PlsY in Staphylococcus aureus RN4220 harboring gpsA mutant assessed as 35C phophotidylglycerol formation at 50 uM after 2.5 hrs by mass spectrophotometry
Outline: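 RN4220 grown in Luria-Bertani broth at 37°C to OD600 0.5. 50 mL aliquots treated for 2.5 h alongside a DMSO control. Cells PBS-washed, lipids extracted by Bligh–Dyer. Phosphatidylglycerol molecular species distribution determined by mass spectrometry.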

[16] = tested on: Staphylococcus aureus subsp. aureus RN4220; assay: Inhibition of PlsY in Staphylococcus aureus RN4220 harboring gpsA mutant assessed as accumulation of long chain acyl-ACP at 12.5 to 100 uM after 2.5 hrs by Western blot analysis
Outline: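 Mid-log RN4220 (OD600 0.5) in 50 mL aliquots treated with compound at 37°C. Cell extracts loaded according to OD600 for similar total protein. Acyl-ACP species separated on 15% polyacrylamide gels containing 2 M urea, then detected by western blot with anti-ACP antibody.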

Bacillus anthracis [17] = assay: Growth inhibition of Bacillus anthracis sterne at 5 uM measured immediately post-compound addition; type: functional, organism-based
Bacillus anthracis [18] = assay: Inhibition of DNA synthesis in Bacillus anthracis sterne assessed as Inhibition of [3H]thymidine incorporation into DNA incubated for 15 mins prior to [3H]thymidine addition measured after 30 mins by scintillation counting; type: functional, organism-based
Bacillus anthracis [19] = assay: Inhibition of RNA synthesis in Bacillus anthracis sterne assessed as Inhibition of [3H]uracil incorporation into RNA incubated for 15 mins prior to [3H]uracil addition measured after 30 mins by scintillation counting; type: functional, organism-based
[20] = tested on: Staphylococcus aureus subsp. aureus RN4220; assay: Inhibition of PlsY-mediated lipid synthesis in Staphylococcus aureus RN4220 assessed as inhibition of [14C]acetate incorporation into membrane phospholipids incubated for 15 mins prior to [14C]acetate addition measured after 30 mins by scintillation counting
Outline: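 Cultures grown from OD600 0.1 to 0.5, split into 10 mL aliquots, exposed to inhibitor or DMSO control for 15 min, then pulsed with [14C]acetate (10 µCi) for 30 min. Cells washed 4× in PBS, lipids extracted by Bligh and Dyer, counted by scintillation and normalized to OD600. Duplicates, mean with standard error.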

SMILES: O=C(CCCCCCCc1ccccc1)NS(=O)(=O)Oc1ccccc1
- MIC90 (Staphylococcus aureus [1]): 12.5 µg/mL (≈ 33.3 µM)
- MIC90 (Enterococcus faecalis): 100 µg/mL (≈ 266 µM)
- MIC90 (Bacillus subtilis): > 200 µg/mL
- MIC90 (Bacillus anthracis [2]): 6.25 µg/mL (≈ 16.6 µM)
- inhibition (Staphylococcus aureus [3]): inactive
- inhibition [4]: Dose-dependent effect
- Activity [5]: 37%
- Activity [6]: 5%
- Activity [7]: 9%
- Activity [8]: 18%
- Activity [9]: 9%
- Activity [10]: 12%
- Activity [11]: 32%
- Activity [12]: 6%
- Activity [13]: 12%
- Activity [14]: 14%
- inhibition [15]: Active
- inhibition [16]: Active
- growth inhibition (GI) (Bacillus anthracis [17]): Active
- inhibition (Bacillus anthracis [18]): Active
- inhibition (Bacillus anthracis [19]): Active
- inhibition [20]: Dose-dependent effect
